# Assay outcomes from PubChem BioAssay.
# GalR3 antag: antagonists of human GalR3. HEK293 GalR3-CNG cAMP membrane potential fluorescence; galR3 body fused to GalR1 C-terminus. inhibition, % at 3 µM. 360,000 compounds, 0.44% hits. AID 651719;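 active = inhibition above the screen-wide average plus 3 SD, cut at about 13% in these data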;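 note: forskolin and galanin both at EC90 stimulate the cells; cAMP rise reported by CNG channel membrane potential dye signal; 0% = forskolin plus galanin with DMSO and 100% = forskolin alone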
# PG9 Ab binder: PG9 antibody binding by small molecule | inhibition, % at 6.7 µM | TR-FRET gp120-PG9 antibody binding | AID 624416 | 360,000 compounds, 0.43% hits; in the data active = inhibition above about 8.5%
# NR1D1 modulator: modulators of human Rev-erb alpha DNA binding; Rev-erbα–FITC-DNA binding, fluorescence polarization, 90 min; activity, % at 10 µM; 370,000 compounds, 0.79% hits;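 active = activity above about 14%, limit read from the data; passing the limit was not always enough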;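 note: 0% = DMSO wells with 35 nM protein and 100% = DMSO wells with 750 nM protein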
# NR2E3 ag-1: agonists of human NR2E3 nuclear receptor. Q9Y5X4. CHO-S Gal4-NCOR/VP16-NR2E3 two-hybrid, luciferase. inhibition of corepressor binding, % at 3.98 µM. 360,000 compounds, 0.35% hits;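 active = inhibition above the mean of all tested compounds plus 3 SD, cut at about 70% in these data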;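 note: 0% = DMSO with NR2E3 transfected cells and 100% = cells lacking NR2E3 construct; higher means lower luciferase signal from less NR2E3 corepressor binding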
# Target sequence (Q9Y5X4 whole entry, looked up, the tested form may be a part): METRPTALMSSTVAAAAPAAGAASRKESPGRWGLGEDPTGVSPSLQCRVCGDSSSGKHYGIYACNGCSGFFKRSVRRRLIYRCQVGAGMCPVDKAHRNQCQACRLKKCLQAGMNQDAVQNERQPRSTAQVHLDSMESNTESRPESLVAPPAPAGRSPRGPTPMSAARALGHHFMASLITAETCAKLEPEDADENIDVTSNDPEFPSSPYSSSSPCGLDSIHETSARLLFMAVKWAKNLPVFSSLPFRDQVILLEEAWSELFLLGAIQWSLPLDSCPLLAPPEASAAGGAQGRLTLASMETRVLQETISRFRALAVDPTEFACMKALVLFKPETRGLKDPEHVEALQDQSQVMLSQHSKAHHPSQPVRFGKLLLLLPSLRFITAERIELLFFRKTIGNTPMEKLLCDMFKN
# NR2E3 ag-2: NR2E3 (human) agonism; Q9Y5X4; GST-NR2E3/biotin-RetCOR TR-FRET, 1536-well; inhibition of corepressor binding, % at 4.78 µM; 320,000 compounds, 0.12% hits; AID 2300;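 active = percent inhibition above the cutoff of mean plus 3 SD of all tested compounds, set per screening campaign, cut at about 20% in these data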;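 note: 0% = DMSO wells and 100% = biotin wells as full block of FRET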
#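 Test system – NR2E3–RetCOR corepressor complex · Quantity – NR2E3 fusion 1.35 nM · Buffer or medium – Tris pH 7.5 · Incubation – Compound–protein incubation for 5 h at 4 °C · Technique – TR-FRET, Eu(K)-anti-GST donor, streptavidin-D2 acceptor, ex 340, em 617/671 nm · Evaluation – percent inhibition of 671/617 nm emission ratio versus biotin and DMSO controls · Plate – 1536-well format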
# Rev-erbA confirm: confirmation of modulators of human Rev-erb alpha DNA binding. shares compounds with NR1D1 modulator. Rev-erb alpha FITC-DNA binding, fluorescence polarization, 90 min. activation, % at 25 µM. 3,000 compounds, 61% hits. AID 1259319;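 active = activation at or above a set limit, or at least 3 SD above the negative control mean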;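 note: 0% = 35 nM protein with DMSO and 100% = 750 nM protein high control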
# RORg DNA counter: affects RORgamma DNA binding in a Rev-erb alpha counter-screen; shares compounds with NR1D1 modulator; purified RORgamma protein-FITC-DNA binding, fluorescence polarization; IC50, µM; 910 compounds, 8% hits;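 active = Compounds whose fitted half-maximal concentration for disrupting protein-DNA binding is below 10 micromolar; the record names Rev-erb in its text, so the target is in doubt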
# The depositor's hits bear a star; i = inactive; . = not tested or not shown; ! = not confirmed by another sample. Hits are enriched below; roughly 1.8% of the tested compounds scored in any of these assays.
SMILES,GalR3 antag,PG9 Ab binder,NR1D1 modulator,NR2E3 ag-1,NR2E3 ag-2,Rev-erbA confirm,others
CCCCC/C=C/CCC(=O)N[C@H]1[C@H](Oc2c3cc4cc2Oc2ccc(cc2Cl)[C@@H](O[C@@H]2O[C@H](CO)[C@@H](O)[C@H](O)[C@H]2NC(C)=O)[C@@H]2NC(=O)[C@H](NC(=O)[C@@H]4NC(=O)[C@H]4NC(=O)C(Cc5ccc(c(Cl)c5)O3)NC(=O)[C@H](N)c3ccc(O)c(c3)Oc3cc(O)cc4c3)c3ccc(O)c(c3)-c3c(O[C@@H]4O[C@H](CO)[C@@H](O)[C@H](O)[C@@H]4O)cc(O)cc3[C@@H](C(=O)O)NC2=O)O[C@H](CO)[C@@H](O)[C@@H]1O,.,.,-4.5,.,.,.,
CCC(C)(C)c1ccc(OCCCC[n+]2ccc(C)cc2)c(C(C)(C)CC)c1,2.3,-0.5,33.6*,.,1.4,36.1*,RORg DNA counter=>40
CCOC(=O)N1CCN(c2ncnc3c2[nH]c2ccc(OC)cc23)CC1,-3.6,-1.2,-1.7,9.5,0.8,.,
CC1(Cc2cccc(F)c2)C(=O)Nc2ccc(OC(F)(F)F)cc21 (stereo unspecified),-8.2,-0.2,16.3*,-57.0,.,14.7*,
COc1ccc(-c2c(C#N)c(SCC(N)=O)nc3c2CCCC3)cc1,-6.5,-2.0,67.6*,-7.2,1.1,37.3*,RORg DNA counter=>40
Cc1noc(C)c1S(=O)(=O)N(CC(=O)Nc1ccc2c(c1)OCO2)c1ccc(C(C)C)cc1,0.8,0.6,-4.7,-5.9,5.6,.,
CN(CC(=O)NCc1ccccc1)CC(=O)Nc1ccc(Cl)c(C(F)(F)F)c1,-2.7,0.8,-2.4,28.2,0.4,.,
CCOc1ccc(N/C(SCc2cccc([N+](=O)[O-])c2)=C(/C#N)C(N)=O)cc1,1.4,-0.2,-2.5,-28.9,1.1,.,
C[C@H](O)[C@@H]1CN2CCc3c([nH]c4cccc(-c5ccccc5)c34)[C@@H]2C[C@@H]1N(C)C(=O)c1ccco1,.,.,-2.1,.,.,.,
COc1cc(CCC(=O)OCC(=O)NCC2CCCCC2)cc(OC)c1OC,-4.9,-1.3,16.2*,2.0,2.9,2.7,
Cn1nc(C(C)(C)C)cc1NC(=O)C1(C)CCN1C(=O)CCc1ccccc1 (stereo unspecified),-6.5,-0.2,-3.4,-23.3,.,.,
O=C(Nc1ccccc1N1CCOCC1)C1(c2ccc(Cl)cc2)CCC1,-7.1,-1.0,19.7*,13.1,2.1,8.9,
CCn1c(=O)cc(SCC(=O)Nc2ccc(Cl)cc2)c2ccccc21,1.0,0.3,137.6*,-3.0,-0.7,90.3*,RORg DNA counter=>40
CC(C)(C)C1CCc2c(sc(NC(=O)c3cccs3)c2C(N)=O)C1 (stereo unspecified),-4.0,-1.2,6.2,12.7,3.0,.,
CCN(c1ccccc1)S(=O)(=O)c1ccc(Cl)c(C(=O)Nc2ccncc2)c1,-4.4,-0.3,-1.9,18.7,.,.,
CCOC(=O)[C@]12CCCC=C1N(CCCOC)C(=O)[C@@H]2CC(=O)NCCCN1CCCC1=O,.,.,1.5,.,.,.,
O=C(CSc1nnc(-c2cccs2)n1-c1ccccc1)Nc1ccccc1,-3.8,54.3*,111.8*,-1.9,-97.2,92.5*,
Cc1ccc(CNc2nc3ccc(C)cc3n3cnnc23)cc1,1.1,-1.1,-13.0,-8.5,3.2,.,
O=C(Nc1ccc(-c2nc3cc(Cl)ccc3c(=O)o2)cc1)c1ccco1,-8.7,-0.3,27.3*,10.1,0.9,0.3,
O=C(Nc1cccc(C(F)(F)F)c1)c1cccc2c(-c3cccnc3)coc12,.,.,.,-59.0,.,.,
CC/C(=C(/CC)c1ccc(O)cc1)c1ccc(O)cc1,-2.3,-0.8,30.7*!,-9.5,-0.4,33.6*,
O=C(COc1ccc([N+](=O)[O-])cc1)Nc1cccc2nsnc12,3.6,-3.1,24.1*,-15.3,3.9,21.7*,
CCOC(=O)c1c(-c2ccccc2)csc1NC(=O)/C(C#N)=C\c1ccc(O)c(OC)c1,-4.8,-1.8,41.9*,-45.8,.,11.8*,
CCOC(=O)c1nn(-c2ccc(C)cc2)c(=O)cc1OCC(=O)Nc1ccc(OC)cc1,-4.4,-1.4,-14.9,12.4,1.5,.,
COc1ccccc1NC(=O)Cn1c(=O)n(-c2ccccc2)c(=O)c2oc3ccccc3c21,12.4,-1.0,19.9*,-1.3,-1.5,23.4*,
SMILES,GalR3 antag,PG9 Ab binder,NR1D1 modulator,NR2E3 ag-1,NR2E3 ag-2,Rev-erbA confirm,others
CCN1/C(=C/C(C)=O)Sc2ccc(OC)cc21,-3.1,-1.6,0.6,-43.6,-0.4,.,
Cc1cc(C)c2nc(SCC(=O)Nc3ccc(S(=O)(=O)N4CCCC4)cc3)c(C)cc2c1,-5.3,2.2,13.4,-36.0,-3.4,.,
CC1CCN(S(=O)(=O)c2ccc3nc(N4CCN(c5ccccc5)CC4)ccc3c2)CC1,-7.2,1.1,92.4*,.,7.1,56.7*,RORg DNA counter=>40
Cc1nc2ccc(S(=O)(=O)Nc3cc(-c4nc5cccnc5s4)ccc3C)cc2s1,.,-1.1,10.2,-58.2,0.5,.,
CCOC(=O)[C@@]12CCCC=C1N(CCc1ccc(Cl)cc1)C(=O)[C@H]2CC(=O)NCCCCc1ccccc1,.,.,-2.9,.,.,.,
COC(=O)[C@]12C[C@H](CC(=O)N3CCCC3)C(=O)N(CCc3ccc(OC)c(OC)c3)C1=C[C@H](C1CCCC1)O[C@@H]2C,.,.,0.7,.,.,.,
CC(=O)c1cnc2cc(-c3cccc(Br)c3)nn2c1C,-4.2,-0.9,24.3*,-59.4,2.0,5.6,
COc1ccc(-c2cc(-c3ccccc3)nc(SCC(=O)Nc3nccs3)c2C#N)cc1,-4.1,1.6,78.5*,9.6,-2.7,61.2*,RORg DNA counter=>40
COc1ccc(NC(=O)/C(C#N)=C/c2ccc(Br)o2)cc1,-6.4,0.5,-25.7,-5.4,5.7,.,
CC1CCCCC1NC(=O)COC(=O)c1ccc2ccccc2n1 (stereo unspecified),1.9,0.5,1.9,-11.5,-0.2,.,
Cc1cc2c(cc1S(=O)(=O)N1CCN(c3cccc(C(F)(F)F)c3)CC1)OCC(=O)N2,-5.3,-1.3,4.5,-26.3,2.1,.,
